Assay results published in ChEMBL document CHEMBL1151482, “Phenolic constituents from the stem bark of Magnolia officinalis” (J Nat Prod, 2009).
In brackets after ≈: the same amount, converted by molar mass.

Columns and labels:
BV-2 = assay: Antiinflammatory activity in mouse BV2 cells assessed as inhibition of LPS-induced NO production after 24 hrs by Griess reagent method; format: functional, cell-based; settings: BV-2, 24 h
How it was run: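 Microglial BV2 cells treated with test agents, then stimulated with LPS (0.5 µg/mL); nitrite accumulated in medium over 24 h measured with Griess reagent as NO readout; IC50 taken from concentration-response curves.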

[1] = Inhibition of NADPH oxidase-mediated ROS production in LPS-stimulated mouse BV2 cells after 20 mins by flow cytometry; format: cell-based; settings: BV-2, 20 min
How it was run: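 BV2 cells preloaded with 2′,7′-dichlorofluorescin diacetate, exposed to test agents for 20 min, then LPS-stimulated; H2O2 quantified 30 min later by flow cytometry, expressed as mean channel fluorescence; IC50 from concentration-response curves.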

[2] = test system: Radical scavenging activity; assay: Antioxidant activity assessed as DPPH free radical scavenging activity; format: functional
How it was run: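 Diluted drugs combined with DPPH solution in microplate; absorbance read at 517 nm; IC50 derived from concentration-response curves.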

IC50 (BV-2) [µg/mL]	IC50 [1] [µg/mL]	IC50 [2] [µg/mL]	SMILES
9.2 (≈ 36.2 µM)	–	–	C=CCc1ccc(O)c(-c2cc(C=O)ccc2O)c1 [MAGNALDEHYDE]
0.5 (≈ 2.06 µM)	20.6 (≈ 85 µM)	27.6 (≈ 114 µM)	C=CCc1cc(-c2cc(O)ccc2O)ccc1O [MAGNATRIOL B]
1.2 (≈ 4.95 µM)	–	21.6 (≈ 89.2 µM)	C=CCc1ccc(O)c(-c2cc(O)ccc2O)c1 [RANDAIOL]
